Screening results: PubChem, several laboratories
Hits are enriched below; roughly 2.4% of the tested compounds scored in any of these assays.
Neddyl block: inhibitors of human cullin neddylation | P61081+Q13564 | inhibition, % at 25 µM | 0.58% of 360,000 active | TR-FRET cullin neddylation, biochemical; in the data active = inhibition above about 36%
CSN deneddyl inh: blocks human CSN-mediated cullin deneddylation; Purified CSN, SCF-Nedd8-OG deneddylation, fluorescence polarization; inhibition, % at 12.5 µM; 0.38% of 360,000 active; AID 651999;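 active = pattern-corrected inhibition above about 35%, with an unprinted fluorescence ratio check between 0.5 and 1.5, limit read from the data, passing the limit was not always enough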;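 also: 0% = enzyme with substrate and 100% = substrate without enzyme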
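Assay system: HEK293T-derived human Csn5 enzyme; quantity: 0.24 nM enzyme; medium: Tris/NaCl/DTT buffer, pH 7.5; also added: substrate SCFSkp2-Nedd8OG, 10 nM; doses: 12.5 µM compound; schedule: 90 min reaction at room temperature; signal: FP; read-out: % inhibition of substrate cleavage by Csn5; benchmarks: substrate-only high control, full reaction low control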
HNF4A DNA FP: change in binding of human HNF4 alpha to DNA; activity change, % at 10 µM; AID 1224865; 0.3% of 360,000 active; HNF4a-FITC DNA binding, fluorescence polarization, 1 h; in the data active = activity change above about 30%, passing the limit was not always enough
Target sequence (P41235 whole entry, looked up): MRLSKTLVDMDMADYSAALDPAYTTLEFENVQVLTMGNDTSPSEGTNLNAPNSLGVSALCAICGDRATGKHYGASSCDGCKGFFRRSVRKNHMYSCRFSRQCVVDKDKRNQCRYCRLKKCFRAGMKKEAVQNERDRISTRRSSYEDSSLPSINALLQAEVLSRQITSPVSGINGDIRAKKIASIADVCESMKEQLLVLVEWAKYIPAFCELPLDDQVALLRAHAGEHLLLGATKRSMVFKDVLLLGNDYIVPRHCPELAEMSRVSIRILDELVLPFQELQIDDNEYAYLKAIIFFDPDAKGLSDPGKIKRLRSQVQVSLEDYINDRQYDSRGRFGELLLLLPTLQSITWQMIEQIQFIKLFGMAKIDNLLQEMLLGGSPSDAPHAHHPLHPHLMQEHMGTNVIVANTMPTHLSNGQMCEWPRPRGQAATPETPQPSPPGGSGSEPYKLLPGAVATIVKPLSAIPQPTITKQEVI
TbMetRS inhib: blocks T. brucei methionyl-tRNA synthetase activity; inhibition, % at 11.9 µM; 0.4% of 360,000 active; AID 624268; purified T. brucei MetRS, ATP depletion, Kinase-Glo luminescence;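 active = inhibition above a per-plate cutoff of the control wells' mean inhibition plus 3 SD, cut at about 5.5% in these data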;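 also: 0% = DMSO wells median and 100% = median of wells with control inhibitor compound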
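Assay system: T. brucei methionyl-tRNA synthetase, purified | Medium: HEPES buffer with MgCl2, KCl, DTT, spermine, BSA, pyrophosphatase | Compound: 11.9 µM single point | Incubation: 15 min enzyme-compound preincubation, 2 h reaction, 10 min detection, 25 °C | Measured by: Kinase-Glo luciferase luminescence reporting remaining unconsumed ATP | Measure: % inhibition normalized to control-well medians | Replication: Singlicate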
PREPL inhibitor: inhibitors of human prolyl oligopeptidase-like enzyme PREPL; 0.68% of 320,000 active; inhibition, % at 5.96 µM; AID 2751; recombinant PREPL, fluorescence polarization activity-based probe; Q4J6C6; in the data active = inhibition above about 43%;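 also: 0% = enzyme with DMSO and 100% = wells lacking enzyme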
Rpn11 inh: inhibitors of human proteasome Rpn11; O00487; human 26S proteasome, Ub4-pepOG fluorescence polarization; 20S core pre-blocked with epoxomicin; inhibition, % at 20 µM; 0.59% of 360,000 active;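 active = inhibition at 20 µM, scaled to each plate's controls, above about 33%, limit read from the data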
Tb MetRS conf: confirmation of Trypanosoma brucei MetRS inhibitors; shares compounds with TbMetRS inhib; T. brucei MetRS enzyme, luminescence (ATP depletion); inhibition, % at 11.9 µM; 93% of 1,400 active; AID 624412; in the data active = inhibition above about 7%
Jurkat cytotox: kills Jurkat cells in T. brucei MetRS counterscreen; inhibition, % at 8.3 µM; shares compounds with TbMetRS inhib; 12% of 1,400 active; Jurkat cells viability, ATP luminescence; in the data active = inhibition above about 15%;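 also: 0% = vehicle and 100% = reference inhibitor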
Tb MetRS inh FP: T. brucei MetRS inhibition, orthogonal assay | purified T. brucei MetRS, fluorescence polarization | 44% of 1,400 active | inhibition, % at 11.9 µM | AID 651607 | shares compounds with TbMetRS inhib; in the data active = inhibition above about 17%;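 also: 0% = vehicle wells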
The depositor's hits bear a star; i = inactive; nt = not tested or not shown.

SMILES	Neddyl block	CSN deneddyl inh	HNF4A DNA FP	TbMetRS inhib	PREPL inhibitor	Rpn11 inh	Tb MetRS conf	Jurkat cytotox	Tb MetRS inh FP
COc1ccc(Cl)cc1CC=NNC(=O)c1ccncc1	-10	0	-1	0	nt	-4	nt	nt	nt
CSc1cccc(Nc2ccc(S(=O)(=O)N3CCOCC3)cc2[N+](=O)[O-])c1	-13	-4	-1	0	11	-11	nt	nt	nt
CCOc1ccc(NC(=O)Nc2ccc3nsnc3c2)cc1	-17	-3	-2	0	17	-5	nt	nt	nt
O=C(/C(=C\c1ccccc1)c1nc2ccccc2[nH]1)c1ccc(Cl)cc1	16	4	-1	9.7*	-9	-3	4	79*	0
O=C1CCCC(=NNC(=O)c2cc3ccccc3cc2O)C1	14	72*	129	5.9*	15	nt	24*	1	14
Cn1cnc2c(cnn2C)c1=O	1	0	2	0	nt	-1	nt	nt	nt
O=C(Cc1cccs1)NCc1cc(Cl)cc(Cl)c1	-2	-2	-1	56*	-24	-12	73*	-2	44*
N=c1sccn1CC(=O)NCCc1ccc(Cl)cc1Cl	-7	-5	4	16*	4	2	42*	-5	10
Cc1cc(C(=O)C(C)OC(=O)c2cnccn2)c(C)n1-c1ccccc1 (stereo unspecified)	5	3	0	0	-3	-3	nt	nt	nt
COc1ccc(C(=O)/C(C#N)=N/Nc2ccccc2[N+](=O)[O-])cc1	-49	-11	2	0	5	-7	nt	nt	nt
O=C(CCc1nc2ccccc2c(=O)[nH]1)OCCOc1ccc(Cl)cc1	-3	-5	1	16*	-8	0	30*	5	19*
Cc1cc2ncc(-c3cccs3)nc2cc1C	0	0	1	-1	nt	-6	nt	nt	nt
COc1ccc(CNC(=O)CSc2nc3ccccc3n2C(C)=O)cc1	1	0	2	17*	4	-2	29*	-3	10
O=C(c1cc(Br)ccc1Cl)N1CCN(c2ccccn2)CC1	11	4	-3	0	nt	-8	nt	nt	nt
COc1ccc(OC)c(C2C(C#N)=C(N)Oc3cc(N)ccc32)c1 (stereo unspecified)	19	6	4	36*	20	8	4	12	4
Cc1[nH]c2ccccc2c(=O)c1CN1CCCCCC1	-1	0	4	0	10	4	nt	nt	nt
CC(C)(C)OC(=O)C[C@H]1C/C=C\C[C@H](CC(=O)N[C@H](CO)Cc2ccccc2)C(=O)N2CCC[C@H]2COC1=O	-2	-1	-2	-2	-9	-1	nt	nt	nt
O=C(CNC(=O)c1ccc(Br)o1)NCc1ccc(Cl)cc1Cl	6	1	-3	18*	nt	3	45*	-3	15
O=C(C(=O)N1CCN(c2ccccc2)CC1)c1c[nH]c2ccccc12	9	2	0	6.7*	-9	-9	13*	4	3
NC1=NC(=O)/C(=C\c2ccc(-c3ccc(Cl)cc3)o2)S1	-9	6	1	9.1*	10	12	34*	22*	49*
c1ccc2c(c1)nc(N1CCOCC1)c1c3ccccc3[nH]c21	nt	0	-1	12*	5	2	4	-3	5
CCC1C/C(=C/c2ccco2)C(=O)/C(=C/c2ccco2)C1 (stereo unspecified)	nt	nt	nt	nt	3	nt	nt	nt	nt
CCN(C(=O)CSc1nnc(-c2c[nH]c3ccccc23)o1)C1CCS(=O)(=O)C1 (stereo unspecified)	7	-2	-4	7.3*	7	-3	13*	-4	12
NC(=O)CC(NC(=O)c1ccc(Br)cc1)c1ccc(NC2CCCCC2)c([N+](=O)[O-])c1 (stereo unspecified)	-30	6	17	0	0	35	nt	nt	nt
O=S(=O)([N-]c1nc2ccccc2nc1-n1cc[n+](Cc2ccccc2)c1)c1ccc(Cl)cc1	14	0	1	0	9	0	nt	nt	nt
SMILES	Neddyl block	CSN deneddyl inh	HNF4A DNA FP	TbMetRS inhib	PREPL inhibitor	Rpn11 inh	Tb MetRS conf	Jurkat cytotox	Tb MetRS inh FP
CCCCOc1cccc(OCC(=O)Nc2nc3ccccc3[nH]2)c1	0	-4	3	36*	-26	0	48*	1	14
O=C(NCc1cccc(Cl)c1)c1ccc2c(c1)SC1=NS(=O)(=O)CCN12	3	3	4	6.1*	-16	-9	15*	1	6
Cc1ncc([N+](=O)[O-])n1CC(=O)Nc1ccc(Br)cc1	-12	3	-3	6.1*	6	-7	14*	-6	0
C/C(=N\NS(=O)(=O)c1ccc(Cl)c([N+](=O)[O-])c1)c1ccc(C)o1	-7	2	3	1	4	5	nt	nt	nt
O=C(CSc1nc2ncc(Cl)cc2[nH]1)NC1CCS(=O)(=O)C1 (stereo unspecified)	10	0	1	6.2*	14	-2	22*	-7	5
COc1ccccc1-c1nnc(SC(C(=O)c2c[nH]c3ccccc23)c2ccccc2)n1C (stereo unspecified)	-2	-1	0	13*	23	-5	35*	2	11
NS(=O)(=O)c1ccc(CCNC(=O)c2cc(-c3cc(Cl)ccc3O)n[nH]2)cc1	7	5	1	32*	-2	-1	38*	14	36*
CN(Cc1ccccc1)c1ncnc2ccc(Br)cc12	i	-2	1	0	-8	-7	nt	nt	nt
CCSc1nsc(NC(=O)Nc2ccccc2F)n1	1	-2	-2	7.0*	-1	-2	13*	5	6
CC1CCCC(C)N1C(=O)COC(=O)c1cccnc1Cl (stereo unspecified)	-9	-5	3	0	0	0	nt	nt	nt
Clc1ccc(OCc2nnc(SCc3nnc(-c4ccccc4)o3)o2)c(Cl)c1	-3	-4	-2	6.7*	-43	3	17*	0	5
O=C(CN1C(=O)/C(=C2/SC(=S)N(CCS(=O)(=O)O)C2=O)c2ccccc21)Nc1cccc(C(F)(F)F)c1	-2	17	4	42*	28	3	14*	5	2
O=C(CSCc1nc2ccccc2[nH]1)N1CCN(c2cccc(Cl)c2)CC1	12	25	1	13*	-8	-3	26*	3	11
